# Assay results: ChEMBL document CHEMBL5058577, “EUbOPEN Chemogenomics Library 2 (Multiplex)” (2022)
# Test system: HEK-293T
# Experiment: Multiplex assay against HEK293T
# Format: toxicity, cell-based
# Settings: human
# How it was run: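 Cells were classed with CellPathfinder machine-learning gating, first as Hoechst high-intensity objects or normal cells, then (normal cells) as healthy, pyknosed or fragmented nuclei, and finally (pyknosed cells) as mitotic or apoptotic. Staining of live cells at seeding used Hoechst33342, BioTracker Green Microtubule Cytoskeleton Dye, MitoTracker Red and Annexin V Alexa Fluor 680, with imaging on a CQ1 microscope at 37°C and 5% CO2 after compound addition. Tubulin, mitochondrial-mass and membrane-permeability phenotypes are per cents of healthy-nucleus cells.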
# [1] = 12 h, 1 µM, compound concentration 1 uM, replicate 1
# [2] = 12 h, 1 µM, compound concentration 1 uM, replicate 2
# [3] = 12 h, 10 µM, compound concentration 10 uM, replicate 1
# [4] = 12 h, 10 µM, compound concentration 10 uM, replicate 2
# [5] = 24 h, 1 µM, compound concentration 1 uM, replicate 1
# [6] = 24 h, 1 µM, compound concentration 1 uM, replicate 2
# [7] = 24 h, 10 µM, compound concentration 10 uM, replicate 1
# [8] = 24 h, 10 µM, compound concentration 10 uM, replicate 2
# [9] = 48 h, 1 µM, compound concentration 1 uM, replicate 1
# [10] = 48 h, 1 µM, compound concentration 1 uM, replicate 2
# [11] = 48 h, 10 µM, compound concentration 10 uM, replicate 1
# [12] = 48 h, 10 µM, compound concentration 10 uM, replicate 2
compound,measurement,setting,value
COc1cc(Nc2ncc3c(n2)-c2ccc(Cl)cc2C(c2c(F)cccc2OC)=NC3)ccc1C(=O)O [ALISERTIB],Population Apoptotic (%),[1],38%
same,Population Fragmented Nuclei (%),[1],3%
same,Population Healthy Nuclei (%),[1],88%
same,Population Hoechst High Intensity Objects (%),[1],5%
same,Population Membrane Permeable-Phenotype (%),[1],0%
same,Population Mitochondria Different-Phenotype (%),[1],44%
same,Population Mitotic Cells (%),[1],61%
same,Population Normal (%),[1],94%
same,Population Pyknosed Nuclei (%),[1],7%
same,Population Tubulin-Different-Phenotype (%),[1],46%
same,Population Apoptotic (%),[2],61%
same,Population Fragmented Nuclei (%),[2],7%
same,Population Healthy Nuclei (%),[2],85%
same,Population Hoechst High Intensity Objects (%),[2],7%
same,Population Mitochondria Different-Phenotype (%),[2],69%
same,Population Mitotic Cells (%),[2],38%
same,Population Normal (%),[2],93%
same,Population Tubulin-Different-Phenotype (%),[2],49%
same,Population Apoptotic (%),[3],61%
same,Population Fragmented Nuclei (%),[3],8%
same,Population Healthy Nuclei (%),[3],74%
same,Population Hoechst High Intensity Objects (%),[3],9%
same,Population Membrane Permeable-Phenotype (%),[3],0%
same,Population Mitochondria Different-Phenotype (%),[3],80%
same,Population Mitotic Cells (%),[3],38%
same,Population Normal (%),[3],90%
same,Population Pyknosed Nuclei (%),[3],16%
same,Population Tubulin-Different-Phenotype (%),[3],68%
same,Population Apoptotic (%),[4],88%
same,Population Fragmented Nuclei (%),[4],9%
same,Population Healthy Nuclei (%),[4],72%
same,Population Hoechst High Intensity Objects (%),[4],15%
same,Population Mitochondria Different-Phenotype (%),[4],82%
same,Population Mitotic Cells (%),[4],11%
same,Population Normal (%),[4],84%
same,Population Pyknosed Nuclei (%),[4],17%
same,Population Tubulin-Different-Phenotype (%),[4],54%
same,Population Apoptotic (%),[5],50%
same,Population Fragmented Nuclei (%),[5],10%
same,Population Healthy Nuclei (%),[5],82%
same,Population Hoechst High Intensity Objects (%),[5],3%
same,Population Membrane Permeable-Phenotype (%),[5],0%
same,Population Mitochondria Different-Phenotype (%),[5],25%
same,Population Mitotic Cells (%),[5],50%
same,Population Normal (%),[5],96%
same,Population Pyknosed Nuclei (%),[5],7%
same,Population Tubulin-Different-Phenotype (%),[5],31%
same,Population Apoptotic (%),[6],47%
same,Population Fragmented Nuclei (%),[6],9%
same,Population Healthy Nuclei (%),[6],81%
same,Population Hoechst High Intensity Objects (%),[6],9%
same,Population Mitochondria Different-Phenotype (%),[6],47%
same,Population Mitotic Cells (%),[6],52%
same,Population Normal (%),[6],90%
same,Population Pyknosed Nuclei (%),[6],9%
same,Population Tubulin-Different-Phenotype (%),[6],30%
same,Population Apoptotic (%),[7],54%
same,Population Fragmented Nuclei (%),[7],8%
same,Population Healthy Nuclei (%),[7],74%
same,Population Hoechst High Intensity Objects (%),[7],6%
same,Population Membrane Permeable-Phenotype (%),[7],0%
same,Population Mitochondria Different-Phenotype (%),[7],75%
same,Population Mitotic Cells (%),[7],45%
same,Population Normal (%),[7],93%
same,Population Pyknosed Nuclei (%),[7],16%
same,Population Tubulin-Different-Phenotype (%),[7],64%
same,Population Apoptotic (%),[8],56%
same,Population Fragmented Nuclei (%),[8],12%
same,Population Healthy Nuclei (%),[8],55%
same,Population Hoechst High Intensity Objects (%),[8],34%
same,Population Membrane Permeable-Phenotype (%),[8],1%
same,Population Mitochondria Different-Phenotype (%),[8],86%
same,Population Mitotic Cells (%),[8],43%
same,Population Normal (%),[8],65%
same,Population Pyknosed Nuclei (%),[8],31%
same,Population Tubulin-Different-Phenotype (%),[8],50%
same,Population Apoptotic (%),[9],31%
same,Population Fragmented Nuclei (%),[9],14%
same,Population Healthy Nuclei (%),[9],79%
same,Population Hoechst High Intensity Objects (%),[9],3%
same,Population Membrane Permeable-Phenotype (%),[9],0%
same,Population Mitochondria Different-Phenotype (%),[9],14%
same,Population Mitotic Cells (%),[9],68%
same,Population Normal (%),[9],96%
same,Population Pyknosed Nuclei (%),[9],5%
same,Population Tubulin-Different-Phenotype (%),[9],17%
same,Population Apoptotic (%),[10],57%
same,Population Fragmented Nuclei (%),[10],16%
same,Population Healthy Nuclei (%),[10],77%
same,Population Hoechst High Intensity Objects (%),[10],15%
same,Population Mitochondria Different-Phenotype (%),[10],27%
same,Population Mitotic Cells (%),[10],42%
same,Population Normal (%),[10],84%
same,Population Tubulin-Different-Phenotype (%),[10],24%
same,Population Apoptotic (%),[11],48%
same,Population Fragmented Nuclei (%),[11],13%
same,Population Healthy Nuclei (%),[11],78%
same,Population Hoechst High Intensity Objects (%),[11],5%
same,Population Membrane Permeable-Phenotype (%),[11],0%
same,Population Mitochondria Different-Phenotype (%),[11],57%
same,Population Mitotic Cells (%),[11],52%
same,Population Normal (%),[11],94%
same,Population Pyknosed Nuclei (%),[11],7%
same,Population Tubulin-Different-Phenotype (%),[11],42%
same,Population Apoptotic (%),[12],82%
same,Population Fragmented Nuclei (%),[12],19%
same,Population Healthy Nuclei (%),[12],61%
same,Population Hoechst High Intensity Objects (%),[12],32%
same,Population Membrane Permeable-Phenotype (%),[12],4%
same,Population Mitochondria Different-Phenotype (%),[12],73%
same,Population Mitotic Cells (%),[12],17%
same,Population Normal (%),[12],67%
same,Population Pyknosed Nuclei (%),[12],19%
same,Population Tubulin-Different-Phenotype (%),[12],38%
O=c1nc2[nH]c3ccccc3nc-2c(=O)[nH]1 [ALLOXAZINE],Population Apoptotic (%),[1],27%
same,Population Fragmented Nuclei (%),[1],8%
same,Population Healthy Nuclei (%),[1],77%
same,Population Hoechst High Intensity Objects (%),[1],8%
same,Population Membrane Permeable-Phenotype (%),[1],0%
same,Population Mitochondria Different-Phenotype (%),[1],44%
same,Population Mitotic Cells (%),[1],72%
same,Population Normal (%),[1],91%
same,Population Pyknosed Nuclei (%),[1],13%
same,Population Tubulin-Different-Phenotype (%),[1],33%
same,Total Cell Count,[1],377
same,Population Apoptotic (%),[2],44%
same,Population Fragmented Nuclei (%),[2],4%
same,Population Healthy Nuclei (%),[2],79%
same,Population Hoechst High Intensity Objects (%),[2],7%
same,Population Mitochondria Different-Phenotype (%),[2],66%
same,Population Mitotic Cells (%),[2],55%
same,Population Normal (%),[2],92%
same,Population Pyknosed Nuclei (%),[2],15%
same,Population Tubulin-Different-Phenotype (%),[2],25%
same,Total Cell Count,[2],345
same,Population Apoptotic (%),[3],40%
same,Population Fragmented Nuclei (%),[3],10%
same,Population Healthy Nuclei (%),[3],71%
same,Population Hoechst High Intensity Objects (%),[3],5%
same,Population Membrane Permeable-Phenotype (%),[3],0%
same,Population Mitochondria Different-Phenotype (%),[3],53%
same,Population Mitotic Cells (%),[3],59%
same,Population Normal (%),[3],94%
same,Population Pyknosed Nuclei (%),[3],18%
same,Population Tubulin-Different-Phenotype (%),[3],31%
same,Total Cell Count,[3],362
same,Population Apoptotic (%),[4],60%
same,Population Fragmented Nuclei (%),[4],8%
same,Population Healthy Nuclei (%),[4],70%
same,Population Hoechst High Intensity Objects (%),[4],15%
same,Population Mitochondria Different-Phenotype (%),[4],67%
same,Population Mitotic Cells (%),[4],40%
same,Population Normal (%),[4],84%
same,Population Pyknosed Nuclei (%),[4],20%
same,Population Tubulin-Different-Phenotype (%),[4],20%
same,Total Cell Count,[4],323
same,Population Apoptotic (%),[5],22%
same,Population Fragmented Nuclei (%),[5],10%
same,Population Healthy Nuclei (%),[5],76%
same,Population Hoechst High Intensity Objects (%),[5],4%
same,Population Membrane Permeable-Phenotype (%),[5],0%
same,Population Mitochondria Different-Phenotype (%),[5],24%
same,Population Mitotic Cells (%),[5],77%
same,Population Normal (%),[5],95%
same,Population Pyknosed Nuclei (%),[5],12%
same,Population Tubulin-Different-Phenotype (%),[5],19%
same,Total Cell Count,[5],504
same,Population Apoptotic (%),[6],33%
same,Population Fragmented Nuclei (%),[6],7%
same,Population Healthy Nuclei (%),[6],83%
same,Population Hoechst High Intensity Objects (%),[6],7%
same,Population Mitochondria Different-Phenotype (%),[6],41%
same,Population Mitotic Cells (%),[6],66%
same,Population Normal (%),[6],92%
same,Population Pyknosed Nuclei (%),[6],8%
same,Population Tubulin-Different-Phenotype (%),[6],12%
same,Total Cell Count,[6],391
same,Population Apoptotic (%),[7],27%
same,Population Fragmented Nuclei (%),[7],9%
same,Population Healthy Nuclei (%),[7],77%
same,Population Hoechst High Intensity Objects (%),[7],6%
same,Population Membrane Permeable-Phenotype (%),[7],0%
same,Population Mitochondria Different-Phenotype (%),[7],34%
same,Population Mitotic Cells (%),[7],72%
same,Population Normal (%),[7],93%
same,Population Pyknosed Nuclei (%),[7],12%
same,Population Tubulin-Different-Phenotype (%),[7],21%
same,Total Cell Count,[7],491
same,Population Apoptotic (%),[8],50%
same,Population Healthy Nuclei (%),[8],72%
same,Population Hoechst High Intensity Objects (%),[8],15%
same,Population Mitochondria Different-Phenotype (%),[8],48%
same,Population Mitotic Cells (%),[8],50%
same,Population Normal (%),[8],84%
same,Population Pyknosed Nuclei (%),[8],17%
same,Population Tubulin-Different-Phenotype (%),[8],16%
same,Total Cell Count,[8],371
same,Population Apoptotic (%),[9],32%
same,Population Fragmented Nuclei (%),[9],14%
same,Population Healthy Nuclei (%),[9],77%
same,Population Hoechst High Intensity Objects (%),[9],3%
same,Population Membrane Permeable-Phenotype (%),[9],1%
same,Population Mitochondria Different-Phenotype (%),[9],18%
same,Population Mitotic Cells (%),[9],67%
same,Population Normal (%),[9],96%
same,Population Pyknosed Nuclei (%),[9],8%
same,Population Tubulin-Different-Phenotype (%),[9],13%
same,Total Cell Count,[9],773
same,Population Apoptotic (%),[10],27%
same,Population Fragmented Nuclei (%),[10],11%
same,Population Healthy Nuclei (%),[10],82%
same,Population Hoechst High Intensity Objects (%),[10],4%
same,Population Membrane Permeable-Phenotype (%),[10],0%
same,Population Mitochondria Different-Phenotype (%),[10],26%
same,Population Mitotic Cells (%),[10],72%
same,Population Normal (%),[10],95%
same,Population Pyknosed Nuclei (%),[10],6%
same,Population Tubulin-Different-Phenotype (%),[10],12%
same,Total Cell Count,[10],636
same,Population Apoptotic (%),[11],29%
same,Population Fragmented Nuclei (%),[11],15%
same,Population Healthy Nuclei (%),[11],76%
same,Population Hoechst High Intensity Objects (%),[11],3%
same,Population Membrane Permeable-Phenotype (%),[11],0%
same,Population Mitochondria Different-Phenotype (%),[11],17%
same,Population Mitotic Cells (%),[11],70%
same,Population Normal (%),[11],96%
same,Population Pyknosed Nuclei (%),[11],7%
same,Population Tubulin-Different-Phenotype (%),[11],11%
same,Total Cell Count,[11],700
same,Population Apoptotic (%),[12],48%
same,Population Fragmented Nuclei (%),[12],14%
same,Population Healthy Nuclei (%),[12],78%
same,Population Hoechst High Intensity Objects (%),[12],4%
same,Population Mitochondria Different-Phenotype (%),[12],28%
same,Population Mitotic Cells (%),[12],51%
same,Population Normal (%),[12],95%
same,Population Pyknosed Nuclei (%),[12],6%
same,Population Tubulin-Different-Phenotype (%),[12],14%
same,Total Cell Count,[12],531
